Numbering of substitutions follows the chain as printed. Read-outs that look alike come from different tables or passages of the source.
Assays:
I636D HCN2 C-terminus = molecular target: T1, I636D HCN2 C-terminus (Mus musculus, UniProt O88703, I636D); assay: ITC binding to I636D HCN2 C-terminus
T1 sequence (O88703 443-645 I636D): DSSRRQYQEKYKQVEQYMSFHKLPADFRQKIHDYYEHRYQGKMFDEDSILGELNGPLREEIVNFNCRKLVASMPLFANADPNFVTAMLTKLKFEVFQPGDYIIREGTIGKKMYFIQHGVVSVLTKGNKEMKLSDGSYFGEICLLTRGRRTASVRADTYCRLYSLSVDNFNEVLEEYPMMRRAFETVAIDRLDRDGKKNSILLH

[1] = molecular target: T2, R632A-HMT HCN2 C-linker/CNBD (Mus musculus, UniProt O88703, R632A); assay: ITC binding to R632A-HMT protein; conditions: two trials
T2 sequence (O88703 443-645 R632A): T1 sequence (O88703 443-645 I636D) with R190A, D194I

D634A HCN2 C-terminus = molecular target: T3, D634A HCN2 C-terminus (Mus musculus, UniProt O88703, D634A); assay: ITC binding to D634A HCN2 C-terminus; conditions: for Kd: two-site model, mean ± SEM
T3 sequence (O88703 443-645 D634A): T1 sequence (O88703 443-645 I636D) with D192A, D194I
How it was run: (§1)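 HCN2 C-linker/CNBD point mutant (residues 443–645) expressed from an HMT-tagged pET28 vector in Rosetta DE3 pLacI cells, induced 4 h. […] Integrated heats fitted to a one- or two-site independent binding model; ≥3 replicates.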

I636A HCN2 C-terminus = molecular target: T4, I636A HCN2 C-terminus (Mus musculus, UniProt O88703, I636A); assay: ITC binding to I636A HCN2 C-terminus
T4 sequence (O88703 443-645 I636A): T1 sequence (O88703 443-645 I636D) with D194A

[2] = molecular target: T5, wild-type HCN2 C-terminus (Mus musculus, UniProt O88703); assay: ITC binding to wild-type HCN2 C-terminus; conditions: for n: Wild type, mean ± SEM
T5 sequence (O88703 443-645): T1 sequence (O88703 443-645 I636D) with D194I

K638A HCN2 C-terminus = molecular target: T6, K638A HCN2 C-terminus (Mus musculus, UniProt O88703, K638A); assay: ITC binding to K638A HCN2 C-terminus
T6 sequence (O88703 443-645 K638A): T1 sequence (O88703 443-645 I636D) with D194I, K196A
How it was run: as §1

T592A HCN2 C-terminus = molecular target: T7, T592A HCN2 C-terminus (Mus musculus, UniProt O88703, T592A); assay: ITC binding to T592A HCN2 C-terminus
T7 sequence (O88703 443-645 T592A): T1 sequence (O88703 443-645 I636D) with T150A, D194I
How it was run: as §1

R635A HCN2 C-terminus = molecular target: T8, R635A HCN2 C-terminus (Mus musculus, UniProt O88703, R635A); assay: ITC binding to R635A HCN2 C-terminus; conditions: stoichiometry, single-site model, four trials, three from Ng et al., 2016
T8 sequence (O88703 443-645 R635A): T1 sequence (O88703 443-645 I636D) with R193A, D194I

D631A HCN2 C-terminus = molecular target: T9, D631A HCN2 C-terminus (Mus musculus, UniProt O88703, D631A); assay: ITC binding to D631A HCN2 C-terminus; conditions: for Kd: two-site model, mean ± SEM
T9 sequence (O88703 443-645 D631A): T1 sequence (O88703 443-645 I636D) with D189A, D194I

[3] = molecular target: T5, wild-type HCN2 C-terminus; conditions: previously found; ref Ng et al., 2016; cited from earlier work
R591A HCN2 C-terminus = molecular target: T10, R591A HCN2 C-terminus (Mus musculus, UniProt O88703, R591A); assay: ITC binding to R591A HCN2 C-terminus
T10 sequence (O88703 443-645 R591A): T1 sequence (O88703 443-645 I636D) with R149A, D194I
How it was run: as §1

I630A HCN2 C-terminus = molecular target: T11, I630A HCN2 C-terminus (Mus musculus, UniProt O88703, I630A); assay: ITC binding to I630A HCN2 C-terminus; conditions: for Kd: two-site model, mean ± SEM
T11 sequence (O88703 443-645 I630A): T1 sequence (O88703 443-645 I636D) with I188A, D194I
How it was run: as §1

L633A HCN2 C-terminus = molecular target: T12, L633A HCN2 C-terminus (Mus musculus, UniProt O88703, L633A); assay: ITC binding to L633A HCN2 C-terminus
T12 sequence (O88703 443-645 L633A): T1 sequence (O88703 443-645 I636D) with L191A, D194I
How it was run: as §1

HCN2 channel = conditions: cited from earlier work
HCN2 C-terminus = conditions: 10 and 25 µM HCN2 C-terminus, very high ligand levels; ref Ng et al., 2016; cited from earlier work
[4] = high-affinity event, two-site model, mean ± SEM
[5] = low-affinity event, two-site model, mean ± SEM
[6] = read-out: Kd Site 1, model input from ITC
[7] = read-out: Kd Site 2, model input from ITC
[8] = read-out: Kd Site 3, model input from ITC
[9] = read-out: Kd Site 4, model input from ITC
[10] = stoichiometry of high-affinity event
[11] = stoichiometry of low-affinity event
[12] = single-site independent binding model, mean ± SEM
[13] = stoichiometry, single-site model
[14] = single-site independent binding model, mean ± SEM, c value <1
[15] = slope of ΔH at 10°C and 25°C, data of Chow et al., 2012

With cGMP the Kd (I636D HCN2 C-terminus; [4]) was 0.21 ± 0.07 µM, the Kd (I636D HCN2 C-terminus; [5]) was 1.76 ± 0.51 µM and the Kd (I636D HCN2 C-terminus; [6]) was 0.21 µM. It also gave a Kd (I636D HCN2 C-terminus; [7]) of 1.76 µM, a Kd (I636D HCN2 C-terminus; [8]) of 1.76 µM and a Kd (I636D HCN2 C-terminus; [9]) of 1.76 µM. The n (I636D HCN2 C-terminus; [10]) was 0.18 ± 0.04, the n (I636D HCN2 C-terminus; [11]) was 0.56 ± 0.08 and the “binding to R632A-HMT protein” value [1] was “not detected”. For the same compound, the Kd (D634A HCN2 C-terminus; high-affinity event) was 0.54 ± 0.1 µM, the Kd (D634A HCN2 C-terminus; low-affinity event) was 8.04 ± 1.32 µM and the n (D634A HCN2 C-terminus; [10]) was 0.23 ± 0.04. The n (D634A HCN2 C-terminus; [11]) was 0.87 ± 0.14, the Kd (I636A HCN2 C-terminus; [4]) was 0.24 ± 0.02 µM and the Kd (I636A HCN2 C-terminus; [5]) was 3.23 ± 0.15 µM. The Kd (I636A HCN2 C-terminus; [6]) was 0.24 µM, the Kd (I636A HCN2 C-terminus; [7]) was 3.23 µM and the Kd (I636A HCN2 C-terminus; [8]) was 3.23 µM. For the same compound, the Kd (I636A HCN2 C-terminus; [9]) was 3.23 µM, the n (I636A HCN2 C-terminus; [10]) was 0.23 ± 0.01 and the n (I636A HCN2 C-terminus; [11]) was 0.44 ± 0.02. For the same compound, the n [2, 10] was 0.21 ± 0.01, the n [2, 11] was 0.27 ± 0.01 and the “fold difference between low- and high-affinity binding” value ([2]; found here) was 3 fold. For the same compound, the “increase of the high-affinity Kd compared with cAMP binding” value ([2]; wild-type HCN2 C-terminus) was “threefold”, the “increase of the low-affinity Kd compared with cAMP binding” value ([2]; wild-type HCN2 C-terminus) was ~3.4 fold and the Kd (K638A HCN2 C-terminus; [12]) was 14.7 ± 2.04 µM. The n (K638A HCN2 C-terminus; [13]) was 0.47 ± 0.09, the Kd (T592A HCN2 C-terminus; [14]) was 184 ± 2.69 µM and the n (T592A HCN2 C-terminus; [13]) was 0.20 ± 0.03. For the same compound, the n (R635A HCN2 C-terminus) was 0.67 ± 0.09, the Kd (D631A HCN2 C-terminus; high-affinity event) was 0.21 ± 0.06 µM and the Kd (D631A HCN2 C-terminus; low-affinity event) was 4.78 ± 0.88 µM. The n (D631A HCN2 C-terminus; [10]) was 0.20 ± 0.03, the n (D631A HCN2 C-terminus; [11]) was 0.63 ± 0.09 and the “fold difference between low- and high-affinity binding” value [3] was 2.3 fold. For the same compound, the Kd (R591A HCN2 C-terminus; [14]) was 322 ± 26.7 µM, the n (R591A HCN2 C-terminus; [13]) was 2.15E-5 ± 9.20E-6 and the Kd (I630A HCN2 C-terminus; high-affinity event) was 0.49 ± 0.11 µM. The Kd (I630A HCN2 C-terminus; low-affinity event) was 7.78 ± 0.31 µM, the n (I630A HCN2 C-terminus; [10]) was 0.24 ± 0.05 and the n (I630A HCN2 C-terminus; [11]) was 0.44 ± 0.05. The Kd (L633A HCN2 C-terminus; [12]) was 16.5 ± 3.2 µM and the n (L633A HCN2 C-terminus; [13]) was 0.74 ± 0.09.

In the case of `Nc1ccn([C@@H]2O[C@@H]3COP(=O)(O)O[C@H]3[C@H]2O)c(=O)n1` [cCMP], the agonist type (HCN2 channel) is given as “partial agonist” and the promotion of tetramerization (HCN2 C-terminus) is given as “not able to promote tetramerization”.

With cAMP the n (I636D HCN2 C-terminus; [10]) was 0.56 ± 0.07, the n (I636D HCN2 C-terminus; [11]) was 0.82 ± 0.02 and the “binding to R632A-HMT protein” value [1] was “not detected”. For the same compound, the Hill coefficient (HCN2 channel) was ~1, the EC50 (HCN2 channel; read-out: EC50 determined by the Hill equation) was ~0.1 µM and the n (D634A HCN2 C-terminus; [10]) was 0.26 ± 0.03. For the same compound, the n (D634A HCN2 C-terminus; [11]) was 0.81 ± 0.03, the n (I636A HCN2 C-terminus; [10]) was 0.36 ± 0.01 and the n (I636A HCN2 C-terminus; [11]) was 0.60 ± 0.03. For the same compound, the n [2, 10] was 0.33 ± 0.02, the n [2, 11] was 0.66 ± 0.09 and the “ΔCp, high-affinity binding” value [2, 15] was −159 cal/mol/°C. The “ΔCp, low-affinity binding” value [2, 15] was −898 cal/mol/°C, the n (K638A HCN2 C-terminus; [10]) was 0.38 ± 0.04 and the n (K638A HCN2 C-terminus; [11]) was 0.50 ± 0.03. It also gave a n (T592A HCN2 C-terminus; [10]) of 0.23 ± 0.01, a n (T592A HCN2 C-terminus; [11]) of 0.56 ± 0.06 and a n (D631A HCN2 C-terminus; [10]) of 0.21 ± 0.02. It also gave a n (D631A HCN2 C-terminus; [11]) of 0.56 ± 0.04, a n (R591A HCN2 C-terminus; [10]) of 0.35 ± 0.02 and a n (R591A HCN2 C-terminus; [11]) of 0.70 ± 0.09. For the same compound, the n (I630A HCN2 C-terminus; [10]) was 0.28± 0.03, the n (I630A HCN2 C-terminus; [11]) was 0.69 ± 0.07 and the n (L633A HCN2 C-terminus; [10]) was 0.41 ± 0.02. It also gave a n (L633A HCN2 C-terminus; [11]) of 0.69 ± 0.05.

In the case of `O=c1[nH]cnc2c1ncn2[C@@H]1O[C@@H]2COP(=O)(O)O[C@H]2[C@H]1O` [cIMP], the agonist type (HCN2 channel) is listed as “partial agonist” and the promotion of tetramerization (HCN2 C-terminus) is listed as “not able to promote tetramerization”.

Reference: paper PMC6785730 (The Journal of General Physiology, 2019)
